Assay results taken from ChEMBL document CHEMBL4814052, “Isatin-derived azoles as new potential antimicrobial agents: Design, synthesis and biological evaluation” (2021).
In brackets after ≈: the same amount, converted by molar mass. Activity calls are given as the source filed them. The calls are words filed in the database; no cut-off is given here.

Legend:
Pseudomonas aeruginosa [1] = assay: Antibacterial activity against Pseudomonas aeruginosa ATCC 27853 by broth microdilution method; assay type: functional
Acinetobacter baumannii = assay: Antibacterial activity against Acinetobacter baumannii by broth microdilution method; assay type: functional
Escherichia coli [2] = assay: Antibacterial activity against Escherichia coli by broth microdilution method; assay type: functional
Staphylococcus aureus [3] = assay: Antibacterial activity against Staphylococcus aureus by broth microdilution method; assay type: functional
Staphylococcus aureus [4] = assay: Antibacterial activity against methicillin resistant Staphylococcus aureus by broth microdilution method; assay type: functional
Pseudomonas aeruginosa [5] = assay: Antibacterial activity against Pseudomonas aeruginosa by broth microdilution method; assay type: functional
Klebsiella pneumoniae = assay: Antibacterial activity against Klebsiella pneumonia by broth microdilution method; assay type: functional
Escherichia coli [6] = assay: Antibacterial activity against Escherichia coli ATCC 25922 by broth microdilution method; assay type: functional
Staphylococcus aureus [7] = assay: Antibacterial activity against Staphylococcus aureus ATCC 25923 by broth microdilution method; assay type: functional
Staphylococcus aureus [8] = assay: Antibacterial activity against Staphylococcus aureus ATCC 29213 by broth microdilution method; assay type: functional
Enterococcus faecalis [9] = assay: Antibacterial activity against Enterococcus faecalis by broth microdilution method; assay type: functional
Candida tropicalis [10] = assay: Antifungal activity against Candida tropicalis; assay type: functional
Escherichia coli [11] = assay: Antibacterial activity against Escherichia coli ATCC 25922 measured after 6 passages by broth microdilution method; assay type: functional, organism-based
Escherichia coli [12] = assay: Antibacterial activity against Escherichia coli ATCC 25922 measured after 10 passages by broth microdilution method; assay type: functional, organism-based
Enterococcus faecalis [13] = assay: Bactericidal activity against Enterococcus faecalis by broth microdilution method; assay type: functional, organism-based
Calf thymus DNA [14] = assay: Binding affinity to calf thymus DNA assessed as hyperchromic effect by UV-Vis spectroscopy; assay type: nucleic-acid assay; conditions: Bos taurus
Method in brief: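 UV-Vis absorbance of the compound–DNA mixture is compared with the summed absorbances of free DNA and free compound. Hyperchromism is read as higher absorbance of the mixture than that sum.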

Candida parapsilosis = assay: Fungicidal activity against Candida parapsilosis ATCC 22019 assessed as […] by broth microdilution method
Escherichia coli [15] = assay: Potency index, ratio of MIC of norfloxacin to MIC of compound for antibacterial activity against Escherichia coli ATCC 25922 by broth microdilution method; assay type: functional
Calf thymus DNA [16] = assay: Binding affinity to calf thymus DNA assessed as reduction in neutral red-DNA complex formation by competitive binding assay; assay type: nucleic-acid assay; conditions: Bos taurus
Candida tropicalis [17] = assay: Fungicidal activity against Candida tropicalis by broth microdilution method; assay type: functional, organism-based

SMILES | MIC (Pseudomonas aeruginosa [1]) [µg/mL] | MIC (Acinetobacter baumannii) [µg/mL] | MIC (Escherichia coli [2]) [µg/mL] | MIC (Staphylococcus aureus [3]) [µg/mL] | MIC (Staphylococcus aureus [4]) [µg/mL] | MIC (Pseudomonas aeruginosa [5]) [µg/mL] | MIC (Klebsiella pneumoniae) [µg/mL] | MIC (Escherichia coli [6]) [µg/mL] | MIC (Staphylococcus aureus [7]) [µg/mL] | MIC (Staphylococcus aureus [8]) [µg/mL] | MIC (Enterococcus faecalis [9]) [µg/mL] | further results
O=C1C(=O)N(CCn2cnc3ccccc32)c2ccccc21 | 256 (≈ 879 µM) | 128 (≈ 439 µM) | 256 (≈ 879 µM) | 64 (≈ 220 µM) | 256 (≈ 879 µM) | 512 (≈ 1760 µM) | 128 (≈ 439 µM) | 256 (≈ 879 µM) | 256 (≈ 879 µM) | 256 (≈ 879 µM) | 256 (≈ 879 µM) | 
Cc1ccc(C(=O)CC2(O)C(=O)N(CCn3cncn3)c3ccccc32)cc1 (stereo unspecified) | 256 (≈ 680 µM) | 128 (≈ 340 µM) | 128 (≈ 340 µM) | 256 (≈ 680 µM) | 256 (≈ 680 µM) | 512 (≈ 1360 µM) | 256 (≈ 680 µM) | 512 (≈ 1360 µM) | 256 (≈ 680 µM) | 128 (≈ 340 µM) | 128 (≈ 340 µM) | 
O=C(CC1(O)C(=O)N(CCn2cncn2)c2ccccc21)c1ccccc1 (stereo unspecified) | 512 (≈ 1410 µM) | 64 (≈ 177 µM) | 256 (≈ 706 µM) | 128 (≈ 353 µM) | 128 (≈ 353 µM) | 512 (≈ 1410 µM) | 256 (≈ 706 µM) | 512 (≈ 1410 µM) | 256 (≈ 706 µM) | 256 (≈ 706 µM) | 256 (≈ 706 µM) | 
O=C(CC1(O)C(=O)N(CCn2cncn2)c2ccccc21)c1ccc(O)cc1 (stereo unspecified) | 256 (≈ 677 µM) | 512 (≈ 1350 µM) | 256 (≈ 677 µM) | 256 (≈ 677 µM) | 256 (≈ 677 µM) | 256 (≈ 677 µM) | 256 (≈ 677 µM) | 256 (≈ 677 µM) | 256 (≈ 677 µM) | 256 (≈ 677 µM) | 256 (≈ 677 µM) | 
Cc1cc2ncn(CCN3C(=O)C(=O)c4ccccc43)c2cc1C | 256 (≈ 802 µM) | 32 (≈ 100 µM) | 256 (≈ 802 µM) | 256 (≈ 802 µM) | 128 (≈ 401 µM) | 256 (≈ 802 µM) | 128 (≈ 401 µM) | 256 (≈ 802 µM) | 256 (≈ 802 µM) | 128 (≈ 401 µM) | 256 (≈ 802 µM) | 
O=C(/C=C1\C(=O)N(CCn2cncn2)c2ccccc21)c1ccccc1 | 128 (≈ 372 µM) | 128 (≈ 372 µM) | 64 (≈ 186 µM) | 128 (≈ 372 µM) | 256 (≈ 743 µM) | 32 (≈ 92.9 µM) | 64 (≈ 186 µM) | 8 (≈ 23.2 µM) | 128 (≈ 372 µM) | 128 (≈ 372 µM) | 128 (≈ 372 µM) | 
O=C1C(O)c2ccccc2N1CCn1cncn1 (stereo unspecified) | 128 (≈ 524 µM) | 64 (≈ 262 µM) | 128 (≈ 524 µM) | 128 (≈ 524 µM) | 128 (≈ 524 µM) | 256 (≈ 1050 µM) | 128 (≈ 524 µM) | 256 (≈ 1050 µM) | 64 (≈ 262 µM) | 64 (≈ 262 µM) | 128 (≈ 524 µM) | 
O=C(/C=C1\C(=O)N(CCn2cncn2)c2ccccc21)c1ccc(Cl)cc1 | 512 (≈ 1350 µM) | > 512 | 512 (≈ 1350 µM) | 512 (≈ 1350 µM) | 32 (≈ 84.5 µM) | 512 (≈ 1350 µM) | 128 (≈ 338 µM) | 64 (≈ 169 µM) | 128 (≈ 338 µM) | 64 (≈ 169 µM) | 32 (≈ 84.5 µM) | 
Cc1nccn1CCN1C(=O)C(=O)c2ccccc21 | 128 (≈ 501 µM) | 32 (≈ 125 µM) | 256 (≈ 1000 µM) | 128 (≈ 501 µM) | 128 (≈ 501 µM) | 128 (≈ 501 µM) | 64 (≈ 251 µM) | 128 (≈ 501 µM) | 128 (≈ 501 µM) | 256 (≈ 1000 µM) | 128 (≈ 501 µM) | 
O=C(CC1(O)C(=O)N(CCn2cncn2)c2ccccc21)c1ccc(Cl)cc1 (stereo unspecified) | 128 (≈ 323 µM) | 64 (≈ 161 µM) | 128 (≈ 323 µM) | 128 (≈ 323 µM) | 128 (≈ 323 µM) | 512 (≈ 1290 µM) | 256 (≈ 645 µM) | 512 (≈ 1290 µM) | 256 (≈ 645 µM) | 128 (≈ 323 µM) | 256 (≈ 645 µM) | 
CC(=O)CC1(O)C(=O)N(CCn2cncn2)c2ccccc21 (stereo unspecified) | 256 (≈ 852 µM) | 256 (≈ 852 µM) | 256 (≈ 852 µM) | 256 (≈ 852 µM) | 256 (≈ 852 µM) | 256 (≈ 852 µM) | 256 (≈ 852 µM) | 512 (≈ 1700 µM) | 256 (≈ 852 µM) | 256 (≈ 852 µM) | 256 (≈ 852 µM) | 
O=C1C(=O)N(CCn2cncn2)c2ccccc21 | 64 (≈ 264 µM) | 128 (≈ 528 µM) | 32 (≈ 132 µM) | 128 (≈ 528 µM) | 256 (≈ 1060 µM) | 128 (≈ 528 µM) | 128 (≈ 528 µM) | 8 (≈ 33 µM) | 128 (≈ 528 µM) | 32 (≈ 132 µM) | 128 (≈ 528 µM) | 
CCCc1nccn1CCN1C(=O)C(=O)c2ccccc21 | 256 (≈ 904 µM) | 32 (≈ 113 µM) | 64 (≈ 226 µM) | 64 (≈ 226 µM) | 128 (≈ 452 µM) | 128 (≈ 452 µM) | 128 (≈ 452 µM) | 64 (≈ 226 µM) | 256 (≈ 904 µM) | 16 (≈ 56.5 µM) | 128 (≈ 452 µM) | 
O=C(/C=C1\C(=O)N(CCn2cncn2)c2ccccc21)c1ccc(O)cc1 | 256 (≈ 710 µM) | 64 (≈ 178 µM) | 128 (≈ 355 µM) | 128 (≈ 355 µM) | 256 (≈ 710 µM) | 256 (≈ 710 µM) | 256 (≈ 710 µM) | 256 (≈ 710 µM) | 128 (≈ 355 µM) | 32 (≈ 88.8 µM) | 128 (≈ 355 µM) | 
O=C1C(=O)N(CCn2cnc([N+](=O)[O-])c2)c2ccccc21 | 256 (≈ 894 µM) | 32 (≈ 112 µM) | 128 (≈ 447 µM) | 128 (≈ 447 µM) | 256 (≈ 894 µM) | 64 (≈ 224 µM) | 64 (≈ 224 µM) | 64 (≈ 224 µM) | 64 (≈ 224 µM) | 32 (≈ 112 µM) | 128 (≈ 447 µM) | 
OC(Cn1cncn1)(Cn1cncn1)c1ccc(F)cc1F |  |  |  |  |  |  |  |  |  |  |  | Activity (Candida tropicalis [10]): Active
Cc1ncc([N+](=O)[O-])n1CCN1C(=O)C(=O)c2ccccc21 | 256 (≈ 853 µM) | 128 (≈ 426 µM) | 128 (≈ 426 µM) | 128 (≈ 426 µM) | 128 (≈ 426 µM) | 64 (≈ 213 µM) | 64 (≈ 213 µM) | 128 (≈ 426 µM) | 256 (≈ 853 µM) | 128 (≈ 426 µM) | 128 (≈ 426 µM) | 
CCn1cc(C(=O)O)c(=O)c2cc(F)c(N3CCNCC3)cc21 [NORFLOXACIN] | 2 (≈ 6.26 µM) | 8 (≈ 25.1 µM) | 16 (≈ 50.1 µM) | 1 (≈ 3.13 µM) | 8 (≈ 25.1 µM) | 2 (≈ 6.26 µM) | 4 (≈ 12.5 µM) | 8 (≈ 25.1 µM) | 1 (≈ 3.13 µM) | 2 (≈ 6.26 µM) | 4 (≈ 12.5 µM) | Activity (Escherichia coli [11]): inactive
O=C1C(=O)N(CCn2nnc3ccccc32)c2ccccc21 | 256 (≈ 876 µM) | 128 (≈ 438 µM) | 128 (≈ 438 µM) | 256 (≈ 876 µM) | 128 (≈ 438 µM) | 256 (≈ 876 µM) | 256 (≈ 876 µM) | 128 (≈ 438 µM) | 256 (≈ 876 µM) | 256 (≈ 876 µM) | 512 (≈ 1750 µM) | 
Cc1ccc(C(=O)/C=C2\C(=O)N(CCn3cncn3)c3ccccc32)cc1 | 512 (≈ 1430 µM) | 32 (≈ 89.3 µM) | 64 (≈ 179 µM) | 64 (≈ 179 µM) | 128 (≈ 357 µM) | 128 (≈ 357 µM) | 256 (≈ 714 µM) | 256 (≈ 714 µM) | 8 (≈ 22.3 µM) | 256 (≈ 714 µM) | 256 (≈ 714 µM) | 
CC(=O)/C=C1\C(=O)N(CCn2cncn2)c2ccccc21 | 32 (≈ 113 µM) | 64 (≈ 227 µM) | 64 (≈ 227 µM) | 64 (≈ 227 µM) | 128 (≈ 453 µM) | 32 (≈ 113 µM) | 32 (≈ 113 µM) | 1 (≈ 3.54 µM) | 128 (≈ 453 µM) | 64 (≈ 227 µM) | 32 (≈ 113 µM) | Activity (Escherichia coli [12]): Active; Activity (Enterococcus faecalis [13]): inactive; Activity (Calf thymus DNA [14]): Active; Ratio (Candida parapsilosis): 4; Ratio (Escherichia coli [15]): 8; Activity (Calf thymus DNA [16]): Active; MIC (Candida tropicalis [10]): 8 µg/mL (≈ 28.3 µM); Activity (Candida tropicalis [17]): inactive
O=C1C(=O)N(CCn2ccnn2)c2ccccc21 | 128 (≈ 528 µM) | 32 (≈ 132 µM) | 256 (≈ 1060 µM) | 32 (≈ 132 µM) | 256 (≈ 1060 µM) | 128 (≈ 528 µM) | 256 (≈ 1060 µM) | 128 (≈ 528 µM) | 256 (≈ 1060 µM) | 256 (≈ 1060 µM) | 128 (≈ 528 µM) | 
